Sampled rows, rich in hits. Any-hit rate of the full collection: about 3.3%.
NRP1-CendR mod – alters CendR peptide binding to human NRP-1; FAM-RPARPAR peptide binding to NRP-1, fluorescence polarization; 360,000 compounds, 0.85% hits; inhibition, % at 25 µM; AID 602438; O14786;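 active = inhibition or corrected inhibition above about 18%, plus a signal ratio from 0.5 to 1.5, limit read from the data, passing the limit was not always enough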
Arr AP2 block – inhibitors of human beta-arrestin and AP2 interaction | FITC-arrestin peptide / GST-AP2 beads, flow cytometry; AP2 beta2 appendage carries R879A mutation | 340,000 compounds, 0.31% hits | inhibition, % at 10 µM | AID 504490;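 active = inhibition above a set limit, near 3 SD of compounds lacking own fluorescence, cut at about 54% in these data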;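 note: plate controls were DMSO wells for no effect and 5 µM unlabelled arrestin peptide for full effect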
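System: GST-AP2 R879A glutathione beads. Medium: PBS with 0.05% Tween 20 and 0.1% BSA. Also added: FITC-arrestin peptide, 50 nM. Incubation: 12 min plus 1 h, RT. Measured by: high-throughput flow cytometry of beads, ex 488, em 535 nm. Evaluation: percent drop in bead-associated FITC signal.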
M18AAP inhibitor – PfM18AAP enzyme inhibition; 290,000 compounds, 1.2% hits; recombinant PfM18AAP, H-Glu-NHMec fluorogenic cleavage; AID 1822; inhibition, % at 7.35 µM;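 active = inhibition above the campaign mean inhibition over all tested compounds plus 3 SD, cut at about 28% in these data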;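 note: 0% = plate median of test compound wells and 100% = 2 mM ZnCl2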
Hep lipid drop – hepatic lipid droplet formation modulation; AML12 mouse hepatocytes, oleate lipid droplets, BODIPY imaging; AID 1656; 240,000 compounds, 0.4% hits; inhibition, % at 6.5 µM;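 active = lipid droplet intensity inhibited by at least 50%, with more than 500 cells counted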
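Material – mouse AML12 hepatocyte cell line, fixed after treatment · Compound dosing – one dose, 6.5 µM compound · Times – compound with oleate, overnight · Measured by – Image-based BODIPY and DAPI two-channel analysis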
sPLA2-III inh – Inhibits HGIII-sPLA2 liposome hydrolysis, primary screen | QFRET BODIPY PC-A2 liposome hydrolysis, fluorescence | inhibition, % at 12.2 µM | 370,000 compounds, 0.56% hits | AID 743126;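 active = inhibition above mean plus 3 SD of compounds lying within the high and low control bounds, cut at about 19% in these data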;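 note: 0% = median of test compound wells and 100% = no enzyme DMSO wells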
m5-HT2A agonist – activates the mouse 5-HT2A serotonin receptor. P35363. CHO-K1 mHTR2A beta-arrestin complementation, luminescence; percent of 30 µM serotonin response. 360,000 compounds, 0.66% hits. activation, % at 7.6 µM;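 active = activation above a run cutoff, the mean activation of all tested compounds plus 3 SD, cut at about 14% in these data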;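 note: 0% = plate median of compound wells and 100% = 30 µM serotonin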
Arr AP2 CP1 – inhibitors of human beta-arrestin and AP2 interaction; shares compounds with Arr AP2 block; GST-AP2 beads, FITC arrestin peptide binding, flow cytometry; GST-fused beta2-adaptin appendage, R879A mutant; inhibition, % at 10 µM; 1,300 compounds, 2% hits; AID 504908;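 active = inhibition above a set limit, roughly 3 SD of non-fluorescent compound noise, cut at about 38% in these data; inactive = inhibition at or below that limit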;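 note: loss of bead fluorescence from 50 nM FITC arrestin peptide bound to appendage; 0% = negative control wells and 100% = excess unlabelled arrestin peptide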
Target sequence (P63010 whole entry, looked up, the tested form may be a part, one chain of several): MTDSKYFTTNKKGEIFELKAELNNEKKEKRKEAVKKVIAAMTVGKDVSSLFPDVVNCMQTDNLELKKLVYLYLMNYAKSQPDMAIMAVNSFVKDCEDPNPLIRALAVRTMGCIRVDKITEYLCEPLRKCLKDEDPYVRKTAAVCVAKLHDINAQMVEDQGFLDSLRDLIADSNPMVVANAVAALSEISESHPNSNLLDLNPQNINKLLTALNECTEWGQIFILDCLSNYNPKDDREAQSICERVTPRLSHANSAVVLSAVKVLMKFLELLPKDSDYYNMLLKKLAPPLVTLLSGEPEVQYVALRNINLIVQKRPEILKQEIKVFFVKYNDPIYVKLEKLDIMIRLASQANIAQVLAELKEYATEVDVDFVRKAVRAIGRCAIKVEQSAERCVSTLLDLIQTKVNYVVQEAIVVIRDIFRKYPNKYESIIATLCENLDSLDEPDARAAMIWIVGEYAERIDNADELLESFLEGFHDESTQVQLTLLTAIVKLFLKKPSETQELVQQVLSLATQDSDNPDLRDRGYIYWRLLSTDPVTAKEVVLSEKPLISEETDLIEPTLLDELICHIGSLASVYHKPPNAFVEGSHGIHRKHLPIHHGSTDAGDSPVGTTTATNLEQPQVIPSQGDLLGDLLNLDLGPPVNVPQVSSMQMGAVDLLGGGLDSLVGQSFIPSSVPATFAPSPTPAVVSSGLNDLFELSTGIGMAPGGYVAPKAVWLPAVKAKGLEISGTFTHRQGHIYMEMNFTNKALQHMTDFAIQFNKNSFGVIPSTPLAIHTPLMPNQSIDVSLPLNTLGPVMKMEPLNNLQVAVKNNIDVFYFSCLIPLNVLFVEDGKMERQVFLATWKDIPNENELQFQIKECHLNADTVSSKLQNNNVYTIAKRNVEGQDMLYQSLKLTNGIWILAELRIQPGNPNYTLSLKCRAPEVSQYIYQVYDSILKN
GST GSH counter – GST-GSH bead binding interference, counter-screen; shares compounds with Arr AP2 block; GST-fluorescein binding to GSH beads, fluorescence; inhibition, % at 10 µM; 1,300 compounds, 2% hits; AID 588338;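 active = inhibition above 50%, about 3 SD of the inhibition seen with non-fluorescent compounds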;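 note: fluorescein maleimide labelled GST captured on 4 micron glutathione beads; higher means more loss of bead fluorescence from quenching or blocked binding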
* hit, by the source's call.

CCOc1ccccc1NC(=O)c1ccc(F)c(S(=O)(=O)N2CCC3(CC2)OCCO3)c1 was read as NRP1-CendR mod 1, Arr AP2 block 61*, M18AAP inhibitor -18, sPLA2-III inh -7, m5-HT2A agonist 0, Arr AP2 CP1 -21 and GST GSH counter -6.
Cc1cc(Oc2cccc3c2S(=O)(=O)N(C2CCCC2)CC(COCc2ccccc2)O3)cc(C)c1C (stereo not given) was read as NRP1-CendR mod 1, Arr AP2 block 57*, sPLA2-III inh 9, m5-HT2A agonist 9, Arr AP2 CP1 0 and GST GSH counter -8.
Screening O=C(N[C@H](C(=O)N1CCC[C@H]1C(=O)NCc1ccccc1)c1ccccc1)C1CCCC1 returned sPLA2-III inh -5.
COCCn1c(SCC(=O)Nc2ccc(S(=O)(=O)N(C)C)cc2)nc2ccccc21 was read as NRP1-CendR mod -2, Arr AP2 block 57*, M18AAP inhibitor 9, Hep lipid drop 0, sPLA2-III inh -23, m5-HT2A agonist -4, Arr AP2 CP1 0 and GST GSH counter -12.
Cc1cc(NC(=O)COC(=O)CCS(=O)(=O)c2cc(Cl)ccc2Cl)no1 was read as NRP1-CendR mod 2, Arr AP2 block 57*, M18AAP inhibitor -2, Hep lipid drop -6, sPLA2-III inh -5, m5-HT2A agonist -4, Arr AP2 CP1 -11 and GST GSH counter 11.
`O=C(COCc1ccncc1)N1CCN(c2ccc(F)cc2Cl)CC1` gave sPLA2-III inh 0.
For CCC(=O)c1ccc(OCC(=O)Nc2ccc3c(c2)OCCO3)cc1 the results were NRP1-CendR mod 12, Arr AP2 block 8, sPLA2-III inh 3, m5-HT2A agonist 4, Arr AP2 CP1 -4 and GST GSH counter -4.
`O=C(c1ccccc1)N1CCOC(O)(c2ccccc2)C1c1ccccc1` (stereo not given) gave NRP1-CendR mod -3, Arr AP2 block -4, sPLA2-III inh -9 and m5-HT2A agonist -3.
For CCN(C(=O)Cn1cnc2c1c(=O)n(C)c(=O)n2C)C1CCS(=O)(=O)C1 (stereo not given) the results were NRP1-CendR mod -17, Arr AP2 block 4, sPLA2-III inh 5 and m5-HT2A agonist -3.
For COc1ccccc1C(=O)Nc1nnc(S(=O)(=O)N2CCCCC2)s1 the results were NRP1-CendR mod 2, Arr AP2 block 64*, M18AAP inhibitor 0, Hep lipid drop 16, sPLA2-III inh 2, m5-HT2A agonist -4, Arr AP2 CP1 6 and GST GSH counter -18.
`Cn1cc(CCOCc2ccccc2)c2ccccc21` gave sPLA2-III inh -44.
For CCc1noc(C)c1C(=O)NCCN1C(=O)S/C(=C\c2ccccc2F)C1=O the results were NRP1-CendR mod -5, sPLA2-III inh 0 and m5-HT2A agonist 2.
Screening Cc1ccccc1C(=O)Nc1c(C(=O)N(CCN(C)C)Cc2ccco2)oc2ccccc12 returned NRP1-CendR mod -18, Arr AP2 block 58*, M18AAP inhibitor 7, Hep lipid drop -15, sPLA2-III inh -1, m5-HT2A agonist -1, Arr AP2 CP1 -6 and GST GSH counter 2.
Screening CC12CCC(=O)N1C(C(=O)OCC(=O)Nc1ccc(C(F)(F)F)cc1)CS2 (stereo not given) returned NRP1-CendR mod 8, Arr AP2 block 10, sPLA2-III inh 3, m5-HT2A agonist -5, Arr AP2 CP1 -4 and GST GSH counter -6.
Cc1ccccc1OCC(=O)Nc1cccc2nsnc12 was read as NRP1-CendR mod 7, Arr AP2 block 101*, M18AAP inhibitor -2, Hep lipid drop -15, sPLA2-III inh 0, m5-HT2A agonist -3, Arr AP2 CP1 9 and GST GSH counter -10.
For Cc1cc(C(=O)Nc2cccc(S(=O)(=O)N3CCCCC3)c2)c2ccccc2n1 the results were NRP1-CendR mod -15, Arr AP2 block -6, M18AAP inhibitor 1, Hep lipid drop -23, sPLA2-III inh -20, m5-HT2A agonist -1, Arr AP2 CP1 -9 and GST GSH counter -2.

Screening data as filed in PubChem.
